From ChEMBL document CHEMBL1158530, “Phosphate ester derivatives of homocamptothecin: synthesis, solution stabilities and antitumor activities” (Bioorg Med Chem, 2010)
Active and inactive are the calls of the source. The calls are words filed in the database; no cut-off is given here.

Legend:
[1] = Chemical stability assessed as compound remaining at pH 7.4 after 24 hrs by modified HPLC method; type: physicochemical; details: buffer, read-out: Stability
In short: (§1)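 Drug in DMSO (2 mM, 430 μL) added to 70 μL of aqueous solution preincubated 5 min at 37 °C. Samples held at 37 °C, pH 3.0 or pH 7.4. Percent of initial phosphate-form concentration followed by modified HPLC.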

A549 [2] = test: Antitumor activity against human A549 cells xenografted in BALB/c mouse assessed as inhibition of tumor growth at 6.25 to 25 mg/kg, ip relative to control; type: functional; details: dose mg/kg 6.25-25; route intraperitoneal
In short: (§2)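 Male BALB/c nude mice (18-20g) implanted subcutaneously in right axilla with A549 cells. Treatment started at day 17 when tumors reached about 100–300 mm³. Single ip injection on day 17, six mice per group, eight controls. Caliper length and width every 4 days, TV = 1/2 × a × b². Sacrificed day 35, tumors removed; growth inhibition relative to placebo controls.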

MDA-MB-435 = test: Cytotoxicity against human MDA-MB-435 cells after 72 hrs by MTT assay; type: functional, cell-based; details: MDA-MB-435, 72 h
In short: (§3)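 A549, MDA-MB-435 and LOVO cells seeded at 6000–10,000 per well. Treated in triplicate with graded drug concentrations for 72 h at 37 °C. Viability read by MTT; IC50 taken from the dose–response curve.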

A549 [3] = test: Antitumor activity against human A549 cells xenografted in BALB/c mouse assessed as inhibition of tumor growth at 25 mg/kg, ip relative to control; type: functional; details: route intraperitoneal, read-out: TGI; in short: as §2
[4] = Chemical stability assessed as compound remaining at pH 3.0 after 24 hrs by modified HPLC method; type: physicochemical; details: buffer, read-out: Stability; in short: as §1
Bos taurus [5] = species on record: Bos taurus; test: Inhibition of calf thymus topoisomerase 1-mediated relaxation of Escherichia coli pBR322 plasmid DNA at 100 uM after 15 mins by cleavable complex assay
In short: (§4)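 Calf thymus Topo I (0.5 U) with 0.25 μg supercoiled pBR322 in Topo I buffer containing BSA, with or without drug, 37 °C for 15 min. Stopped with 0.5% SDS final. Run on 0.8% agarose gel in TAE, 120 V for 40 min, stained with ethidium bromide, viewed under UV.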

A549 [6] = test: Cytotoxicity against human A549 cells after 72 hrs by MTT assay; type: functional, cell-based; details: A549, 72 h; in short: as §3
A549 [7] = test: Antitumor activity against human A549 cells xenografted in ip dosed BALB/c mouse assessed as tumor regression; type: functional, organism-based; in short: as §2
LoVo = test: Cytotoxicity against human LoVo cells after 72 hrs by MTT assay; type: functional, cell-based; in short: as §3
Bos taurus [8] = species on record: Bos taurus; test: Inhibition of calf thymus topoisomerase 1-mediated relaxation of Escherichia coli pBR322 plasmid DNA at 1 uM after 15 mins by cleavable complex assay; in short: as §4
A549 [9] = test: Antitumor activity against human A549 cells xenografted in BALB/c mouse assessed as inhibition of tumor growth at 50 mg/kg, ip relative to control; type: functional; details: route intraperitoneal, read-out: TGI; in short: as §2
Bos taurus [10] = species on record: Bos taurus; test: Inhibition of calf thymus topoisomerase 1-mediated relaxation of Escherichia coli pBR322 plasmid DNA after 15 mins by cleavable complex assay
In short: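 Calf thymus Topo I (0.5 U) incubated with 0.25 μg supercoiled pBR322 DNA in Topo I buffer with 0.1% BSA stock, with or without drug at 1, 10 and 50 μM, 37 °C for 15 min. Stopped with SDS (0.5% final). Products resolved on 0.8% agarose gel in TAE (120 V, 40 min), ethidium bromide stained, imaged under UV.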

SMILES	IC50 (MDA-MB-435) [µM]	IC50 (A549 [6]) [µM]	IC50 (LoVo) [µM]	further results
CCCCOP(=O)(OCCCC)Oc1ccc2nc3c(c(C)c2c1)Cn1c-3cc2c(c1=O)COC(=O)C[C@]2(O)CC	0.51	2.84	0.91	remaining at 24 h [1]: 95%; TGI (A549 [2]): 25%; inhibition in vivo at 25 mg/kg (A549 [3]): 59%; remaining at 24 h [4]: 100%; inhibition (Bos taurus [5]): Active; Activity (A549 [7]): Dose-dependent effect
CC[C@@]1(O)C(=O)OCc2c1cc1n(c2=O)Cc2cc3ccccc3nc2-1	–	–	–	inhibition (Bos taurus [8]): inactive
CC[C@@]1(O)CC(=O)OCc2c1cc1n(c2=O)Cc2c-1nc1ccc(OP(=O)(OC(C)C)OC(C)C)cc1c2C	3.4	11.4	5.56	–
CC[C@@]1(O)CC(=O)OCc2c1cc1n(c2=O)Cc2c-1nc1ccc(OP(=O)(O)OCc3ccccc3)cc1c2C	10.8	29.4	9.31	–
CCCCCOP(=O)(OCCCCC)Oc1ccc2nc3c(c(C)c2c1)Cn1c-3cc2c(c1=O)COC(=O)C[C@]2(O)CC	0.72	2.3	1.19	remaining at 24 h [1]: 91%; remaining at 24 h [4]: 100%; inhibition in vivo at 50 mg/kg (A549 [9]): 42%; Activity (A549 [7]): Dose-dependent effect
CC[C@@]1(O)CC(=O)OCc2c1cc1n(c2=O)Cc2c-1nc1ccc(OP(=O)(OCC(F)(F)F)OCC(F)(F)F)cc1c2C	0.22	15.5	5.42	–
CC[C@@]1(O)C(=O)OCc2c1cc1n(c2=O)Cc2cc3c(CN(C)C)c(O)ccc3nc2-1 [TOPOTECAN]	< 0.001	0.04	0.02	–
CCCCCCCCCCCCCCCCOP(=O)(OCCCCCCCCCCCCCCCC)Oc1ccc2nc3c(c(C)c2c1)Cn1c-3cc2c(c1=O)COC(=O)C[C@]2(O)CC	> 100	> 100	> 100	–
CCOP(=O)(OCC)Oc1ccc2nc3c(c(C)c2c1)Cn1c-3cc2c(c1=O)COC(=O)C[C@]2(O)CC	0.79	8.05	1.26	–
CCc1c2c(nc3ccc(OC(=O)N4CCC(N5CCCCC5)CC4)cc13)-c1cc3c(c(=O)n1C2)COC(=O)[C@]3(O)CC [IRINOTECAN]	1.14	4.61	4.99	inhibition in vivo at 50 mg/kg (A549 [9]): 51%
CCOP(=O)(O)Oc1ccc2nc3c(c(C)c2c1)Cn1c-3cc2c(c1=O)COC(=O)C[C@]2(O)CC	5.26	11.4	7.24	–
CC[C@@]1(O)CC(=O)OCc2c1cc1n(c2=O)Cc2c-1nc1ccc(O)cc1c2C	< 0.001	0.03	0.01	inhibition (Bos taurus [10]): Dose-dependent effect
